Experimental data: PMC10209927 (Russian Journal of General Chemistry, 2023)

What was measured:
[1] = target: aldose reductase (ALR2) (Homo sapiens, UniProt P15121); assay: In vitro aldose reductase; format: biochemical
In short: (§1)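 Enzymes isolated and purified by earlier reported methods, ALR1 at 2.19 μg/well and ALR2 at 1.85 μg/well. Test compound (20 µL of 1 mM solution) was preincubated with the enzyme in 100 mM KH2PO4, pH 6.2, at 37°C for 10 min. Then substrate (50 mM as added) and NADPH (0.5 mM as added) were introduced. OD340 was read after 30 min. % inhibition = 100 − (A test/A control × 100). IC50 ± SEM was determined for compounds with >50% inhibition.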

[2] = target: T1, aldehyde reductase (ALR1) (Homo sapiens, UniProt P14550); assay: In vitro aldehyde reductase; format: biochemical
T1 sequence (P14550 1-325): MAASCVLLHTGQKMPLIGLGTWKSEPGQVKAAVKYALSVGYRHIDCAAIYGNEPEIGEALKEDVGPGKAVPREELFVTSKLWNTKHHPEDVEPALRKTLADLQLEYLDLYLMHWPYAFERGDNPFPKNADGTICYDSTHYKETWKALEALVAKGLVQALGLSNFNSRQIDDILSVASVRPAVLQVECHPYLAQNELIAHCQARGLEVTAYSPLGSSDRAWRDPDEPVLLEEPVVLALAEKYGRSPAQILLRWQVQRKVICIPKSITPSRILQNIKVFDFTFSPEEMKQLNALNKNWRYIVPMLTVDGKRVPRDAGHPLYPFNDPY
In short: as §1

| IC50 [1] [µM] | IC50 [2] [µM] | Structure (SMILES) |
| --- | --- | --- |
| 10 ± 1.56 |  | O=C1N=C(Nc2ccccc2)S/C1=C\c1ccccc1OCc1cn(Cc2ccc(Cl)cc2)nn1 [Compound 9c, (Z)-5-(2-{[1-(4-Chlorobenzyl)-1H-1,2,3-triazol-4-yl]methoxy}benzylidene)-2-(phenylamino)thiazol-4(5H)-one] |
| 28 ± 1.23 | 90 ± 0.56 | O=C1N=C(Nc2ccccc2)S/C1=C\c1ccccc1OCc1cn(Cc2cccc(Cl)c2)nn1 [Compound 9b, (Z)-5-(2-{[1-(3-Chlorobenzyl)-1H-1,2,3-triazol-4-yl]methoxy}benzylidene)-2-(phenylamino)thiazol-4(5H)-one] |
